Assay results as given in ChEMBL document CHEMBL1131255, “Benzylimidazolines as h5-HT1B/1D serotonin receptor ligands: a structure-affinity investigation” (J Med Chem, 1998).

Experiments:
[1] = biological target: T1, 5-hydroxytryptamine receptor 1B (Homo sapiens, UniProt P28222); assay: Binding affinity towards human 5-hydroxytryptamine 1B receptor using [3H]5-HT trifluoroacetate as radioligand
In short: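 Membrane homogenate (0.1 mg protein/well) incubated in triplicate with [3H]-5-HT (2.5 nM final) in 50 mM Tris, 10 mM MgSO4, 0.5 mM EDTA, 10 µM pargyline, 0.1% ascorbic acid, pH 7.4. Incubation 60 min at room temperature. Nonspecific binding defined with 20 µM 5-HT. Filtration over GF/B, scintillation counting.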

[2] = biological target: T2, 5-hydroxytryptamine receptor 1D (Homo sapiens, UniProt P28221); assay: Binding affinity towards human 5-hydroxytryptamine 1D receptor using [3H]5-HT trifluoroacetate as radioligand
[3] = biological target: Serotonin 1 receptors; 5-HT1B & 5-HT1D (Homo sapiens) (UniProt P28222+P28221); assay: Binding Selectivity was determined [Selectivity = Ki against h5-HT1B receptor / Ki against h5-HT1D receptor]; format: protein assay
[4] = biological target: T2, 5-hydroxytryptamine receptor 1D; assay: Adenyl cyclase activity was expressed as percent forskolin response against 5-hydroxytryptamine 1D receptor at concentration 1 uM; format: functional
In short: (§1)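 Agonist test in CHO Pro 5 cells stably transfected with human h5-HT1B or h5-HT1D receptors. Compound added to culture medium with 10 µM forskolin and 0.5 mM IBMX, 30 min at 37 °C. Stopped with cold ethanolic 5 mM EDTA (2:1 v/v) to extract cAMP. cAMP measured by enzyme immunoassay; mean ± SEM from three or more experiments.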

[5] = biological target: T1, 5-hydroxytryptamine receptor 1B; assay: Adenyl cyclase activity was expressed as percent forskolin response against 5-hydroxytryptamine 1B receptor at concentration 1 uM; format: functional; in short: as §1
[6] = biological target: Adrenergic receptor alpha; assay: Binding affinity towards Alpha-1 adrenergic receptor; format: protein assay, Canis lupus familiaris
[7] = Tested for 5-hydroxytryptamine 1D like receptor-mediated vascular effect in rabbit saphenous vein (RSV)
[8] = biological target: T2, 5-hydroxytryptamine receptor 1D; assay: Adenyl cyclase activity was expressed as percent forskolin response against 5-hydroxytryptamine 1D receptor at concentration 10 uM; format: functional; in short: as §1
[9] = biological target: T1, 5-hydroxytryptamine receptor 1B; assay: Adenyl cyclase activity was expressed as percent forskolin response against 5-hydroxytryptamine 1B receptor at concentration 10 uM; format: functional; in short: as §1
[10] = biological target: T3, Adrenergic receptor alpha-2 (Homo sapiens, UniProt P08913+P18825+P18089); assay: Binding affinity towards Alpha-2 adrenergic receptor; format: protein assay
T3 sequence (P08913 whole entry): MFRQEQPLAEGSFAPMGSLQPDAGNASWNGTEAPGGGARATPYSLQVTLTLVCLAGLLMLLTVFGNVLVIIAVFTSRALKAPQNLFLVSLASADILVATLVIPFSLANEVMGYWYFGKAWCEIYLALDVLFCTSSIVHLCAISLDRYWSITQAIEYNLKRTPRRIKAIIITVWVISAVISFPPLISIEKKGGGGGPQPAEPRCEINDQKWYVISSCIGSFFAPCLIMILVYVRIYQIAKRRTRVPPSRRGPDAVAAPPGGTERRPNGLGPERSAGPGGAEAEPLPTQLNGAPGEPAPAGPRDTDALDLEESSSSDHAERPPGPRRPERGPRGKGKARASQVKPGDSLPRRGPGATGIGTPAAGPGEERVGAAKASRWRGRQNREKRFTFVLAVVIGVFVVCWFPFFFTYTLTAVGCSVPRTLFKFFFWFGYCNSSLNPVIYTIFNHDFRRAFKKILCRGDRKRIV
T3 sequence (P18825 whole entry): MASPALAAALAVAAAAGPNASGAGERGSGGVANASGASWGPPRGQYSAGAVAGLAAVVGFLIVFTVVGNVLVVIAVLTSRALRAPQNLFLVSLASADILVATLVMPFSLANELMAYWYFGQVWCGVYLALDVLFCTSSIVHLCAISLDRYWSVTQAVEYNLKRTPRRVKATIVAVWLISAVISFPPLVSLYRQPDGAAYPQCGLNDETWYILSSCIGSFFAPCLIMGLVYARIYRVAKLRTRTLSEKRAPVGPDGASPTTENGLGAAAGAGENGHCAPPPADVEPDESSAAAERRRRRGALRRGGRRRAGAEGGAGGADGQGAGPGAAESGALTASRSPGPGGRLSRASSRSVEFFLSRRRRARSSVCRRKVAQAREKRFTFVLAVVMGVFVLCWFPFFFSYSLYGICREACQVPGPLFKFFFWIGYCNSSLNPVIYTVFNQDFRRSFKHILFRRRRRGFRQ
T3 sequence (P18089 whole entry): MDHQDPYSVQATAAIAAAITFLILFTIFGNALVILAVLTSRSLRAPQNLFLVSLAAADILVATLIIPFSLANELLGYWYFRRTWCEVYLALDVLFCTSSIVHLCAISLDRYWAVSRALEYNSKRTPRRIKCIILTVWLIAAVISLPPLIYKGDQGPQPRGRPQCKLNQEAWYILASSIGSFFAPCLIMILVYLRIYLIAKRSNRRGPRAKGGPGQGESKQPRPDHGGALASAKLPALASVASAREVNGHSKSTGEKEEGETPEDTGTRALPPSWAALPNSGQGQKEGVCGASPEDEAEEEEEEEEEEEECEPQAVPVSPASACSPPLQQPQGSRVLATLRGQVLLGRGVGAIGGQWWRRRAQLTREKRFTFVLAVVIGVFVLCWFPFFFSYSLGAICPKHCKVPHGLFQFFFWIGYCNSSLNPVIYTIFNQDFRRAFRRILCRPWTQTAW

T2 sequence (P28221 whole entry): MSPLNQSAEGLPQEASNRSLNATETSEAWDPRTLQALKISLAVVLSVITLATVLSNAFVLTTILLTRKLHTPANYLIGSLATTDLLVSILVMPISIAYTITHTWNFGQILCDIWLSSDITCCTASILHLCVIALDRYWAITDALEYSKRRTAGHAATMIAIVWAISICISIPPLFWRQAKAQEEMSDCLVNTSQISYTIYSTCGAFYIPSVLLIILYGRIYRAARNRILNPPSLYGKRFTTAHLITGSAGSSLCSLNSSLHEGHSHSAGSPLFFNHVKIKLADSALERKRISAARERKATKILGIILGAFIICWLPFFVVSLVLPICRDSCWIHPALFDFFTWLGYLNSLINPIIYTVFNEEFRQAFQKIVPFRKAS
T1 sequence (P28222 whole entry): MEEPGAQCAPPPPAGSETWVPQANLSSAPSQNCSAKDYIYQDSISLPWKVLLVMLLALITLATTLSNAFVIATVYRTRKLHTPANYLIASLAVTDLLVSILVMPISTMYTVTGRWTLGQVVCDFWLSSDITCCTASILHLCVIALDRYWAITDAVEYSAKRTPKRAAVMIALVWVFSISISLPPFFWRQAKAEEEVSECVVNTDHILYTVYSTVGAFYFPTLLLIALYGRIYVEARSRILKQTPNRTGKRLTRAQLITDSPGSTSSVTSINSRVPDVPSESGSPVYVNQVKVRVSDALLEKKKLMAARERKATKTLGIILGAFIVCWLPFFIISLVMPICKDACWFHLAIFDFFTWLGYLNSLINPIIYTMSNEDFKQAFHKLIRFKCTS

| Structure (SMILES) | Ki [1] [nM] | Ki [2] [nM] | Selectivity [3] | also measured |
| --- | --- | --- | --- | --- |
| c1ccc(CC2=NCCN2)cc1 [TOLAZOLINE] | > 10000 | > 10000 |  |  |
| CC(C)c1ccc(CC2=NCCN2)cc1 |  |  | 8 |  |
| Cc1ccc(CC2=NCCN2)c(C)c1O | 2000 | 1900 | 1 |  |
| CCCCc1ccc(CC2=NCCN2)cc1 | > 10000 | 2520 | > 4 |  |
| O=[N+]([O-])c1ccc(CC2=NCCN2)cc1 | > 10000 | > 10000 |  |  |
| Cc1cc(C(C)(C)C)ccc1CC1=NCCN1 |  |  | 105 | Response [4]: 51%; Response [5]: 63%; Ki [6]: 154 nM; EC50 [7]: 1670 nM; Response [8]: 50%; Response [9]: 58%; Ki [10]: > 500 nM |
| Brc1ccc(CC2=NCCN2)cc1 | > 10000 | 4390 | > 2 |  |
| CCCc1ccc(CC2=NCCN2)cc1 | > 10000 | 2380 | > 4 |  |
| CN1CCN=C1Cc1ccccc1 | > 10000 |  |  |  |
| Cc1cccc(C)c1CC1=NCCN1 | > 10000 | 2210 | > 4 |  |
| c1ccc(-c2ccc(CC3=NCCN3)cc2)cc1 | > 10000 | > 10000 |  |  |
| CC(C)(C)c1ccc(CC2=NCCN2)cc1 | 6830 |  | 65 | Response [4]: 69%; Response [5]: 99%; Ki [6]: 2625 nM; EC50 [7]: > 10000 nM; Response [8]: 65%; Response [9]: 86%; Ki [10]: 1120 nM |
| Cc1cc(C)c(CC2=NCCN2)c(C)c1 |  | 72 | 48 | Response [4]: 23%; Response [5]: 49%; EC50 [7]: 150 nM; Response [8]: 49%; Response [9]: 52% |
| Cc1cc(Br)cc(C)c1CC1=NCCN1 |  |  | 21 |  |
| Nc1ccc(CC2=NCCN2)cc1 | > 10000 | > 10000 |  |  |
| CNCCc1c(C)cc(C(C)(C)C)cc1C | > 10000 | > 5000 |  |  |
| Cc1ccc(O)c(C)c1CC1=NCCN1 | 5790 | 1040 | 6 |  |
| CCc1ccc(CC2=NCCN2)cc1 | > 10000 | > 10000 |  |  |
| Cc1cc(C(C)C)cc(C)c1CC1=NCCN1 |  | 1.1 | 34 | Response [4]: 34%; Response [5]: 53%; Ki [6]: 65 nM; EC50 [7]: 138 nM; Response [8]: 34%; Response [9]: 56%; Ki [10]: > 500 nM |
| Cc1cc(C(C)(C)C)cc(C)c1CC1=NCCN1 [XYLOMETAZOLINE] | 14 |  |  | Response [4]: 38%; Response [5]: 51%; Ki [6]: 91 nM; Response [8]: 41%; Response [9]: 64%; Ki [10]: > 500 nM |
| Cc1cc(C(C)(C)C)cc(C)c1CC1=NCCN1C | > 5000 |  |  |  |
| COc1cccc(CC2=NCCN2)c1 | 1630 |  |  |  |
| Oc1cccc(CC2=NCCN2)c1 | 3740 | > 10000 | < 1 |  |
| Cc1ccc(CC2=NCCN2)c(C)c1OCc1ccccc1 | 3860 | 1100 | 4 |  |
| Cc1cc(C(C)(C)C)cc(C)c1CCN | > 10000 | 1360 |  |  |
| Cc1cc(C(C)(C)C)c(O)c(C)c1CC1=NCCN1 [OXYMETAZOLINE] | 0.3 |  |  | Response [4]: 40%; Response [5]: 57%; Response [8]: 35%; Response [9]: 40% |
